ChEMBL document CHEMBL1158555, “Structure-activity relationships of bioisosteric replacement of the carboxylic acid in novel androgen receptor pure antagonists” (Bioorg Med Chem, 2010)
Activity calls are given as the source filed them. No cut-off for these calls is given here.

How the values were obtained:
[1] = target: T1, Androgen receptor (Homo sapiens) (UniProt P10275); conditions: HeLa
T1 sequence (whole entry): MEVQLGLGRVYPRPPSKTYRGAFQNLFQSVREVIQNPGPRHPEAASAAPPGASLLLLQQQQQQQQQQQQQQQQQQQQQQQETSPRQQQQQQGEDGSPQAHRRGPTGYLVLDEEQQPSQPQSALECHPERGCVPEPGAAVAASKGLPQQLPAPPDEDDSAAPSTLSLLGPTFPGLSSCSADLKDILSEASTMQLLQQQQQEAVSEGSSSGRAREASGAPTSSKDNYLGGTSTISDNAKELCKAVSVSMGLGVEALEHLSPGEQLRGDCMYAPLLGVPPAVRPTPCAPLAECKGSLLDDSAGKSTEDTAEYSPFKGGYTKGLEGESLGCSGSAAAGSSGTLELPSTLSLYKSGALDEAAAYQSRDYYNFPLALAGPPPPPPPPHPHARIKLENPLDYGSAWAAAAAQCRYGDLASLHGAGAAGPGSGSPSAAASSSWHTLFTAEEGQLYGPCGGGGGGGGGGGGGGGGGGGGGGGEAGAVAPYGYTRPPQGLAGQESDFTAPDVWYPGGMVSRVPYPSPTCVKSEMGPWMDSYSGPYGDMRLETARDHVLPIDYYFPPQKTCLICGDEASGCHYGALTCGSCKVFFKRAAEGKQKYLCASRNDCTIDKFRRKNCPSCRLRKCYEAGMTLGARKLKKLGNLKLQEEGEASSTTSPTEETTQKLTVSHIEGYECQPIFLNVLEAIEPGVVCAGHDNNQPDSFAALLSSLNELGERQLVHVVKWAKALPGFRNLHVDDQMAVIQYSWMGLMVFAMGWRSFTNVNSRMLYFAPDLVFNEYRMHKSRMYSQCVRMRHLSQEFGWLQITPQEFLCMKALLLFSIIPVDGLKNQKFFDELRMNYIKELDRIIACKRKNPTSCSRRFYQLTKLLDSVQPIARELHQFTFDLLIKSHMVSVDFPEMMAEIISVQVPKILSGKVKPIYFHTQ

[2] = target: T1, Androgen receptor (Homo sapiens); conditions: HeLa; remark: listed apart in the source
Androgen receptor = target: T2, Androgen receptor (Homo sapiens, UniProt P10275); experiment: Displacement of [3H]mibolerone from human AR expressed in CHO-K1 cells after 2 hrs by scintillation counting; format: cell-based
T2 sequence (P10275 whole entry): T1 sequence (whole entry)

[3] = target: T1, Androgen receptor (Homo sapiens); experiment: Agonist activity at AR in human LNCAP cells assessed as effect on cell proliferation after 6 days; format: functional, cell-based
Procedure, shortened: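 LNCaP cells were pre-starved and plated in phenol red-free RPMI 1640 with 5% DCC-FBS. After overnight attachment, test compound was added without R1881 for 6 days. Proliferation was read by MTS (CellTiter 96 AQueous One). Agonism was scored +/− from the growth dose-response curve.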

[4] = Metabolic stability in human liver microsomes assessed as compound remaining at […] after 15 mins by LC-MS/MS analysis; format: ADME, Microsome; conditions: read-out: Stability
LNCaP = experiment: Antitumor activity against human LNCAP cells xenografted in po dosed SCID mouse assessed as inhibition of tumor growth administered once daily in seven cycles of 5 days on and 2 days off schedule; format: functional, organism-based
Procedure, shortened: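 LNCaP cells (2×10^6) were injected subcutaneously into 6-week-old male SCID mice. At tumour size 90–400 mm³, mice were randomised and dosed orally in 5% gum arabic at 10 mL/kg body weight. Dosing ran as seven cycles of 5 days on, 2 days off, with n = 6 per group.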

Mus musculus = organism: Mus musculus; experiment: Antiandrogenic activity in castrated mouse assessed as reduction in testosterone-induced wet weight gain of seminal vesicle; format: functional

**Q.** For `CC1(C)C(=O)N(c2ccc(C#N)c(C(F)(F)F)c2)C(=S)N1CCCNC(N)=O`, which EC5 [1] is on record?
**A.** 0.65 µM

**Q.** What about the EC5 [2] of the same molecule?
**A.** 0.35 µM

**Q.** And the IC50 (Androgen receptor)?
**A.** 800 nM

**Q.** And the Activity [3]?
**A.** inactive

**Q.** With `Cc1cc(N2C(=O)C(C)(C)N(CCCS(N)(=O)=O)C2=S)ccc1C#N` as the molecule, how does the remaining [4] read?
**A.** 94%

**Q.** What about the EC5 [2] of the same molecule?
**A.** > 10 µM

**Q.** What about the IC50 (Androgen receptor) of the same molecule?
**A.** > 1000 nM

**Q.** And the Activity [3]?
**A.** inactive

**Q.** For `CC1(C)C(=O)N(c2ccc(C#N)c(C(F)(F)F)c2)C(=S)N1CCCCS(N)(=O)=O`, which EC5 [1] is on record?
**A.** > 10 µM

**Q.** And the EC5 [2]?
**A.** > 10 µM

**Q.** And the IC50 (Androgen receptor)?
**A.** > 1000 nM

**Q.** What about the Activity [3] of the same molecule?
**A.** inactive

**Q.** Which results are given for `CN(C)S(=O)(=O)CCCN1C(=S)N(c2ccc(C#N)c(C(F)(F)F)c2)C(=O)C1(C)C`?
**A.** EC5 [1]: 0.11 µM; IC50 (Androgen receptor): 80 nM; Activity [3]: Active

**Q.** Which EC5 [1] does the source give for `CC1(C)C(=O)N(c2ccc(C#N)c(C(F)(F)F)c2)C(=S)N1CCS(N)(=O)=O` here?
**A.** > 10 µM

**Q.** And the EC5 [2]?
**A.** 7.2 µM

**Q.** And the IC50 (Androgen receptor)?
**A.** 770 nM

**Q.** What about the Activity [3] of the same molecule?
**A.** inactive

**Q.** What does the source list for `CC1(C)C(=O)N(c2ccc(C#N)cc2)C(=S)N1CCCS(N)(=O)=O`?
**A.** remaining [4]: 92%; EC5 [2]: > 10 µM; IC50 (Androgen receptor): > 5000 nM

**Q.** With `CNS(=O)(=O)CCCN1C(=S)N(c2ccc(C#N)c(C(F)(F)F)c2)C(=O)C1(C)C` as the molecule, how does the EC5 [1] read?
**A.** > 10 µM

**Q.** And the EC5 [2]?
**A.** 1.4 µM

**Q.** And the IC50 (Androgen receptor)?
**A.** 170 nM

**Q.** And the Activity [3]?
**A.** inactive

**Q.** Which results are given for `CC1(C)C(=O)N(c2ccc(C#N)c(C(F)(F)F)c2)C(=S)N1CCCNS(N)(=O)=O`?
**A.** EC5 [1]: > 10 µM; EC5 [2]: > 10 µM; IC50 (Androgen receptor): > 1000 nM; Activity [3]: inactive

**Q.** With `CC1(C)C(=O)N(c2ccc(C#N)c(C(F)(F)F)c2)C(=S)N1CCCC(N)=O` as the molecule, how does the EC5 [1] read?
**A.** 3.6 µM

**Q.** And the EC5 [2]?
**A.** > 10 µM

**Q.** What about the IC50 (Androgen receptor) of the same molecule?
**A.** 480 nM

**Q.** And the Activity [3]?
**A.** inactive

**Q.** What does the source list for `CC1(C)C(=O)N(c2ccc(C#N)c(Cl)c2)C(=S)N1CCCS(N)(=O)=O`?
**A.** remaining [4]: 100%; inhibition (LNCaP): Dose-dependent effect; ED50 (Mus musculus): 10 mg/kg; IC50 (Androgen receptor): 440 nM; Activity [3]: inactive

**Q.** Which EC5 [1] does the source give for `CN1C(=S)N(c2ccc(C#N)c(C(F)(F)F)c2)C(=O)C1(C)C` here?
**A.** < 0.001 µM

**Q.** And the EC5 [2]?
**A.** 8e-05 µM

**Q.** And the IC50 (Androgen receptor)?
**A.** 15 nM

**Q.** What about the Activity [3] of the same molecule?
**A.** Active

**Q.** For `Cc1cc(C#N)c(C(F)(F)F)cc1N1C(=O)C(C)(C)N(CCCS(N)(=O)=O)C1=S`, which remaining [4] is on record?
**A.** 91%

**Q.** What about the EC5 [2] of the same molecule?
**A.** > 10 µM

**Q.** And the IC50 (Androgen receptor)?
**A.** > 5000 nM

**Q.** For `CC1(C)C(=O)N(c2ccc(C#N)c(C(F)(F)F)c2)C(=S)N1CCCS(=O)(=O)O`, which EC5 [1] is on record?
**A.** > 10 µM

**Q.** What about the IC50 (Androgen receptor) of the same molecule?
**A.** > 1000 nM

**Q.** And the Activity [3]?
**A.** Active

**Q.** What does the source list for `CC1(C)C(=O)N(c2ccc(C#N)c(C(F)(F)F)c2)C(=S)N1CCCC(=O)O`?
**A.** remaining [4]: 97%; EC5 [1]: > 10 µM; EC5 [2]: > 10 µM; IC50 (Androgen receptor): 3900 nM; Activity [3]: inactive

**Q.** Which remaining [4] does the source give for `Cc1c(N2C(=O)C(C)(C)N(CCCS(N)(=O)=O)C2=S)ccc(C#N)c1C(F)(F)F` here?
**A.** 89%

**Q.** And the EC5 [2]?
**A.** 2 µM

**Q.** What about the IC50 (Androgen receptor) of the same molecule?
**A.** 260 nM

**Q.** What about the Activity [3] of the same molecule?
**A.** Active

**Q.** Which EC5 [1] does the source give for `CC1(C)C(=O)N(c2ccc(C#N)c(C(F)(F)F)c2)C(=S)N1CCCc1nnn[nH]1` here?
**A.** > 10 µM

**Q.** What about the IC50 (Androgen receptor) of the same molecule?
**A.** > 1000 nM

**Q.** And the Activity [3]?
**A.** inactive

**Q.** Which results are given for `CC1(C)C(=O)N(c2ccc(C#N)c(C(F)(F)F)c2)C(=S)N1CCCS(N)(=O)=O`?
**A.** remaining [4]: 95%; EC5 [1]: > 10 µM; EC5 [2]: > 10 µM; IC50 (Androgen receptor): 400 nM; Activity [3]: inactive

**Q.** What does the source list for `COc1cc(N2C(=O)C(C)(C)N(CCCS(N)(=O)=O)C2=S)ccc1C#N`?
**A.** remaining [4]: 100%; EC5 [2]: > 10 µM; IC50 (Androgen receptor): 1900 nM; Activity [3]: Active
